Reference: publication PMC10125284 (ACS Bio & Med Chem Au, 2022)
Entries after “also recorded” stand apart in the source; their conditions may differ. Like-named read-outs stand apart in the source and are kept apart here.

How the values were obtained:
wild-type RP437 = experiment: FRET assay, wild-type RP437; format: cell-based, Escherichia coli
[1] = test system: wild-type E. coli strain RP437; experiment: Microfluidic chemotaxis assay, wild-type strain RP437; format: cell-based, Escherichia coli; details: wild-type E. coli RP437, all five chemoreceptors
Tar [2] = target: T1, Tar (Escherichia coli, UniProt P07017); experiment: Microfluidic chemotaxis assay, UU1250 expressing Tar as sole receptor; format: cell-based; details: cells expressing Tar as sole receptor
T1 sequence (P07017 whole entry): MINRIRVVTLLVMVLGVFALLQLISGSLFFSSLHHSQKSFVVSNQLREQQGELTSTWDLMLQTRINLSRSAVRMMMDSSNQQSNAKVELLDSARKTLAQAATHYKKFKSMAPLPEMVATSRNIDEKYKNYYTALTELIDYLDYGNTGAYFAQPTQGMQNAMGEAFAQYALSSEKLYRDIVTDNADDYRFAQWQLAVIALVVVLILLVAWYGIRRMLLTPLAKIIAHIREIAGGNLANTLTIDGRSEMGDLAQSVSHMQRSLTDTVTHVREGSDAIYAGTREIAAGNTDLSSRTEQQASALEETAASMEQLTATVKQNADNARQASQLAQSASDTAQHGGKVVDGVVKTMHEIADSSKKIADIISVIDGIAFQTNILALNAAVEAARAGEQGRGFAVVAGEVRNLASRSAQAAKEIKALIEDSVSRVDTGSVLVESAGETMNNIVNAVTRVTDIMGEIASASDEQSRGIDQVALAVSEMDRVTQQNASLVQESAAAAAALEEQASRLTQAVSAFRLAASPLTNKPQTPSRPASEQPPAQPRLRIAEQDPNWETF

Tsr [3] = target: T2, Tsr (Escherichia coli, UniProt P02942); experiment: Microfluidic chemotaxis assay, UU1250 expressing Tsr as sole receptor; format: cell-based; details: UU1250 expressing wild-type Tsr as sole receptor and GFP
T2 sequence (P02942 whole entry): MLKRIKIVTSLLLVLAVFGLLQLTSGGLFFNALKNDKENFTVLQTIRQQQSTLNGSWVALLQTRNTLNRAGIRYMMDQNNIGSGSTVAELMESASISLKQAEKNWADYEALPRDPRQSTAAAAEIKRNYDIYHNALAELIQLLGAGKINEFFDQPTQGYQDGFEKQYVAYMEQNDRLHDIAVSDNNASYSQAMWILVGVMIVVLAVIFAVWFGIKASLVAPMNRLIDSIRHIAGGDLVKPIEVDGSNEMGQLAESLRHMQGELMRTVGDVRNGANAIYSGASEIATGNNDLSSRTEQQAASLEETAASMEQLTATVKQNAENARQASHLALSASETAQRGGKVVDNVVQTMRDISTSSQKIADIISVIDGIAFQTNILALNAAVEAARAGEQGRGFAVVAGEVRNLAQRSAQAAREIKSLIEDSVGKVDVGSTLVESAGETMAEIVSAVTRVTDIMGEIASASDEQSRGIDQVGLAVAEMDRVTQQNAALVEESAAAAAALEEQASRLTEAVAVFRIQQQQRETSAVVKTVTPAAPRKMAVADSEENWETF

Tsr^R64AN68A = Tsr^R64AN68A (Escherichia coli, UniProt P02942, N68A/R64A); experiment: Microfluidic chemotaxis assay, cells expressing Tsr^R64AN68A as sole receptor; format: cell-based
Tsr^R64AN68A, sequence (P02942 whole entry R64A/N68A): as the sequence (P02942 whole entry) above, with R64A, N68A counted along it

Tsr [4] = target: T2, Tsr; experiment: FRET; format: cell-based; details: for effect of adaptation to L-serine on FRET response to ligand: Tsr adapted to 200 μM L-serine; for FRET response (kinase activity): Tsr as sole receptor, buffer-adapted
Tsr^N68A [5] = target: T3, Tsr^N68A (Escherichia coli, UniProt P02942, N68A); experiment: Microfluidic chemotaxis assay, cells expressing Tsr^N68A as sole receptor; format: cell-based
T3 sequence (P02942 whole entry N68A): as the sequence (P02942 whole entry) above, with N68A counted along it

Tasr [6] = target: T4, Tasr (Escherichia coli, UniProt P02942+P07017); experiment: Microfluidic chemotaxis assay, UU1250 expressing hybrid Tasr as sole receptor; format: cell-based; details: cells expressing hybrid Tasr as sole receptor
T4 sequence (P07017 1-199): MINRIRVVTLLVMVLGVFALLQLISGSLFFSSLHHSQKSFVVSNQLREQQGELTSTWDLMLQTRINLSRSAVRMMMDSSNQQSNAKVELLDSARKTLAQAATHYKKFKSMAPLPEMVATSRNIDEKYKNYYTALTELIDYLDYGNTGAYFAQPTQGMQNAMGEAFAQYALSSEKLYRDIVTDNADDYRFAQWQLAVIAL
T4 sequence (P02942 202-551): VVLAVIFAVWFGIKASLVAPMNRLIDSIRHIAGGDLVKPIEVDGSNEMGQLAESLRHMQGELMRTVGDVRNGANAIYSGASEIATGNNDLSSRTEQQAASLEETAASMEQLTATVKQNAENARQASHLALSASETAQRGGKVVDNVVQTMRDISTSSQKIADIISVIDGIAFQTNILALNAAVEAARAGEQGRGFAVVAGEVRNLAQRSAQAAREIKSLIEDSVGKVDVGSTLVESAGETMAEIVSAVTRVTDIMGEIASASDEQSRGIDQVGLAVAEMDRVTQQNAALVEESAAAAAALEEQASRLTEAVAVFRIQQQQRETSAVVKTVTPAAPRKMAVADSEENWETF

Tsr^R64A = Tsr^R64A (Escherichia coli, UniProt P02942, R64A); experiment: Microfluidic chemotaxis assay, cells expressing Tsr^R64A as sole receptor; format: cell-based
Tsr^R64A, sequence (P02942 whole entry R64A): as the sequence (P02942 whole entry) above, with R64A counted along it

Tsar [7] = target: T5, Tsar (Escherichia coli, UniProt P02942+P07017); experiment: FRET assay, cells expressing Tsar as sole receptor; format: cell-based
T5 sequence (P02942 1-201): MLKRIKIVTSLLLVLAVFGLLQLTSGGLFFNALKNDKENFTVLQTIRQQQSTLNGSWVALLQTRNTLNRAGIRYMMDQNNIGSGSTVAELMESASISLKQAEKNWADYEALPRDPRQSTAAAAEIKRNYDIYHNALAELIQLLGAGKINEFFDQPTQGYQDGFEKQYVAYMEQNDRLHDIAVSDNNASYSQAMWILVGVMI
T5 sequence (P07017 200-553): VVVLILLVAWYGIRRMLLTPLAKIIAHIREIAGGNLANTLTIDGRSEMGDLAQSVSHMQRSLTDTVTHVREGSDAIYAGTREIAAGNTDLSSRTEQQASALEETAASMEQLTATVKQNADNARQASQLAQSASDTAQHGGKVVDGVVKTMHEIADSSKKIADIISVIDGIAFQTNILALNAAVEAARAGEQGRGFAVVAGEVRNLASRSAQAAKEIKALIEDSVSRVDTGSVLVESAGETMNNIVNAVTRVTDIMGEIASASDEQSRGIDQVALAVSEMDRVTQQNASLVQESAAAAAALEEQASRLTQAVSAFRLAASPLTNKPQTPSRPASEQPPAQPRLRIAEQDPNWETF

Tsar [8] = target: T5, Tsar; experiment: Microfluidic chemotaxis assay, UU1250 expressing hybrid Tsar as sole receptor; format: cell-based; details: cells expressing hybrid Tsar as sole receptor
Tsr-LBD [9] = target: T6, Tsr-LBD (Escherichia coli, UniProt P02942); experiment: Microscale thermophoresis; format: binding; details: for binding to Tsr-LBD in competition (MST): pocket saturated with high concentration of L-serine (25 mM)
T6 sequence (P02942 30-190): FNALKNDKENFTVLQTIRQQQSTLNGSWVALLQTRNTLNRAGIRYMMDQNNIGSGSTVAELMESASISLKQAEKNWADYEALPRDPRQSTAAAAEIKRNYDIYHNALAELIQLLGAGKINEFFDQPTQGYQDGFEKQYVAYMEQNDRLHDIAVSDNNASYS
Method in brief: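 Tsr residues 30-190 carrying an N-terminal 6×His tag were expressed in E. coli after 1 mM IPTG induction for 6 h at 28 °C. The protein was purified by Ni affinity and gel filtration (50 mM Tris-HCl pH 8.0, 200 mM NaCl) and labelled with a RED-tris-NTA His-tag dye. Compound serial dilutions in HEPES buffer were mixed 1:1 with protein and read in capillaries at 60% excitation and 20% MST power. Kd came from dose-response fits of normalised traces, temperature-jump/thermophoresis mode.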

Tar [10] = target: T1, Tar; experiment: FRET assay, cells expressing Tar as sole receptor; format: cell-based
Tasr [11] = target: T4, Tasr; experiment: FRET assay, cells expressing Tasr as sole receptor; format: cell-based
Tsr^N68A [12] = target: T3, Tsr^N68A; experiment: FRET assay, cells expressing Tsr^N68A as sole receptor; format: cell-based
Tsr-LBD [13] = target: T6, Tsr-LBD; details: read-out: Kd, previously reported; cited from earlier work

| Structure (SMILES) | FRET response (wild-type RP437) | chemotactic response (microfluidic) [1] | chemotactic response (microfluidic) (Tar [2]) | chemotactic response (microfluidic) (Tsr [3]) | chemotactic response (microfluidic), compared with wild-type Tsr (Tsr^R64AN68A) | effect of adaptation to L-serine on FRET response to ligand (Tsr [4]) | FRET response (kinase activity) (Tsr [4]) | chemotactic response (microfluidic), compared with wild-type Tsr (Tsr^N68A [5]) | chemotactic response (microfluidic) (Tasr [6]) | chemotactic response (microfluidic), compared with wild-type Tsr (Tsr^R64A) | FRET response (Tsar [7]) | chemotactic response (microfluidic) (Tsar [8]) | Kd (Tsr-LBD [9]) [mM] | binding to Tsr-LBD in competition (MST) (Tsr-LBD [9]) | FRET response (Tar [10]) | FRET response (Tasr [11]) | FRET response (Tsr^N68A [12]) | Kd (Tsr-LBD [13]) [mM] |
| --- | --- | --- | --- | --- | --- | --- | --- | --- | --- | --- | --- | --- | --- | --- | --- | --- | --- | --- |
| NC1(C(=O)O)CCCCC1 [ACHC, 1-aminocyclohexanecarboxylic acid] | repellent response | robust repellent responses | did not show obvious responses | robust repellent response | weaker repellent responses | significantly inhibited | repellent response | weaker repellent responses; also recorded: weak repellent response | did not show obvious responses | weaker repellent responses | repellent response | robust repellent responses | 10.6 ± 2.4 | could not bind | no or only a weak response | no or only a weak response | – | – |
| CC(C)C[C@H](N)C(=O)O [L-leucine] | – | repellent responses | no response | repellent response | no response or much weaker responses | significantly inhibited | repellent response | attractant response | no response | no response or much weaker responses | – | repellent responses | 23.6 ± 6.8 | could not bind | – | – | strong attractant response | – |
| N[C@@H](CO)C(=O)O [L-serine] | – | – | – | drifted up the L-serine gradient | weaker attractant responses | – | attractant response | weaker attractant responses | – | weaker attractant responses | – | – | 0.207 | – | – | – | – | 0.0356 |
